Assay results reported in publication PMC3517057 (ChemMedChem, 2012).
One block for each molecule: values may come before it.

What was measured:
mGlu5 [1] = target: T1, mGlu5 (Rattus norvegicus, UniProt P31424); assay: mGlu5 calcium mobilization assay; assay type: cell-based
[2] = Binding to mouse brain homogenates; assay type: in vitro ADME; settings: rapid equilibrium dialysis
[3] = Metabolic stability in mouse liver microsomes; assay type: in vitro ADME; settings: 1 µM, 15 min, 37 °C, NADPH
In short: (§1)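 Test compound at 1 µM was incubated with human or mouse liver microsomes in phosphate buffer with NADPH cofactor, for 15 min at 37 °C with shaking.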

[4] = tested on: 68 primary molecular targets (GPCRs, kinases, ion channels); assay: Ricerca LeadProfilingScreen radioligand binding panel; settings: 10 µM
rat mGlu5 = rat mGlu5 (Rattus norvegicus, UniProt P31424); assay: Glutamate-induced ERK1/2 phosphorylation in HEK293 cells expressing rat mGlu5; assay type: cell-based; settings: 10 nM to 1 µM 18k
Sequence of rat mGlu5 (P31424 21-1203): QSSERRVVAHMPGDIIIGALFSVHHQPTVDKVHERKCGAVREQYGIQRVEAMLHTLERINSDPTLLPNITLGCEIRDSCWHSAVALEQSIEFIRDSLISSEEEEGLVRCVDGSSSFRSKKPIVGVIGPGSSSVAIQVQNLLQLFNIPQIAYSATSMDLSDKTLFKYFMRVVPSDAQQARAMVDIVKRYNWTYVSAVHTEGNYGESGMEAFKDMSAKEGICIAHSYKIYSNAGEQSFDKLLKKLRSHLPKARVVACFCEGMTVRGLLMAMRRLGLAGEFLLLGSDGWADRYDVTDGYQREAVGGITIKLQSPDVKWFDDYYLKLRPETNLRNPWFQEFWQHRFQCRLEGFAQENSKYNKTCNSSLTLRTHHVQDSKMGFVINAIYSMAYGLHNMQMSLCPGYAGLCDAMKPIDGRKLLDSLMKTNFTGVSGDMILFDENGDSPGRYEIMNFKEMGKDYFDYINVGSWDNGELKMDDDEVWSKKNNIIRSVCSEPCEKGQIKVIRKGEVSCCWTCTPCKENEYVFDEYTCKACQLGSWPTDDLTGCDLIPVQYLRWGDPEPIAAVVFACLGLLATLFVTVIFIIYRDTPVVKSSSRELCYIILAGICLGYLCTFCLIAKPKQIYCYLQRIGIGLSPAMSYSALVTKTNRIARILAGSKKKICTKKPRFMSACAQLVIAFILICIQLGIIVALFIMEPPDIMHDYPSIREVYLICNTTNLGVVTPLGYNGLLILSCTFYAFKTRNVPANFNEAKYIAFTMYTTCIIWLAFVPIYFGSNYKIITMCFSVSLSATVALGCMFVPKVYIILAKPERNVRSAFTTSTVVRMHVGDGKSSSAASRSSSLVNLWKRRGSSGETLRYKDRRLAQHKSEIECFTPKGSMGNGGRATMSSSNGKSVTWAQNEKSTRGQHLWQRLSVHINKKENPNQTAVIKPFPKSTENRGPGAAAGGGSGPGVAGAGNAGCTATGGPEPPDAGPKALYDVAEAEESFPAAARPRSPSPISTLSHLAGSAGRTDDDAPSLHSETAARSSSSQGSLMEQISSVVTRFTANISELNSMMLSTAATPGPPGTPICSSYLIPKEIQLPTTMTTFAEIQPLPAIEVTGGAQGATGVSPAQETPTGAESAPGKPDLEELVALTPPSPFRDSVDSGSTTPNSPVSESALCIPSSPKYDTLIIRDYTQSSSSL

[5] = Plasma and brain exposure after intraperitoneal dosing in mice; assay type: in vivo, male CD-1 mice; settings: 10 mg/kg i.p.
In short: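 Male CD-1 mice received 10 mg/kg i.p. as a microsuspension in 10% tween 80, with two mice per time point. Brain and plasma were sampled at 0.5, 1, 3 and 6 h post dose.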

[6] = Metabolic stability in human liver microsomes; assay type: in vitro ADME; settings: 1 µM, 15 min, 37 °C, NADPH
In short: as §1

[7] = Exposure following oral dosing in mice; assay type: in vivo
C57Bl/6J mice [8] = assay: Operant sensation seeking; assay type: in vivo
mGlu1–4 and mGlu6–8 = assay: Selectivity against other mGlu receptors; assay type: cell-based; settings: 10 µM
adenosine A3 receptor = target: T2, adenosine A3 receptor (Homo sapiens, UniProt P0DMS8); assay: Ricerca LeadProfilingScreen radioligand binding, adenosine A3 receptor; settings: 10 µM
T2 sequence (P0DMS8 1-318): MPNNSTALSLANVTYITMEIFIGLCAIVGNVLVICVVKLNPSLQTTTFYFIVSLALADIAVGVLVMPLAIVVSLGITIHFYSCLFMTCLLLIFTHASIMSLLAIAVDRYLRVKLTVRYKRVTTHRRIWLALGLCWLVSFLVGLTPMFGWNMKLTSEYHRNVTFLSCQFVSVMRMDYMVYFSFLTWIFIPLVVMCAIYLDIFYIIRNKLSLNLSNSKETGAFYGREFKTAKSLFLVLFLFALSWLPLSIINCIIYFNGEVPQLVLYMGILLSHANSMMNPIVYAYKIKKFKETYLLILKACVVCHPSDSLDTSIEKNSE
In short: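 The test compound was run at 10 µM in a commercial profiling panel of radioligand binding assays covering 68 primary molecular targets, including GPCRs, kinases and ion channels.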

mGlu5 [9] = target: T1, mGlu5; assay: Effect on glutamate CRC in rat cortical astrocytes; assay type: cell-based; settings: 300 nM, 1 µM, 30 µM 18k
[10] = Protein binding in mouse plasma; assay type: in vitro ADME; settings: rapid equilibrium dialysis
mice [11] = assay: Marble burying model of anxiety; assay type: in vivo; settings: for Inhibition of marble burying: 15 minute pretreatment; for Sedation: marble burying study, i.p., all dosing groups
In short: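 Mice were scored for burying glass marbles in deep bedding. Test compound or the MTEP positive control (15 mg/kg) was given i.p. in 10% tween 80 vehicle 15 min before testing. Testing ran from 15 to 45 min post dose, with n=12 per dosing group. Significance was P < 0.05 vs vehicle by Dunnett's test.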

mice [12] = settings: cited from earlier work
C57Bl/6J mice [13] = settings: low doses; cited from earlier work
[14] = mGlu5 calcium mobilization, average of at least three determinations

T1 sequence (P31424 21-1203): as the sequence (P31424 21-1203) above

SMILES: N#Cc1cnc(Nc2nc3ccccc3o2)nc1-c1cccs1 [18ee]
IC50 (mGlu5 [1]; [14]): > 10000 nM

SMILES: COc1ccccc1-c1nc(Nc2nc3ccccc3o2)ncc1C#N [18g]
IC50 (mGlu5 [1]; [14]): 62 ± 10 nM

SMILES: N#Cc1cnc(Nc2nc3ccccc3o2)nc1-c1ccc(F)cc1 [18k]
IC50 (mGlu5 [1]; [14]): 91 ± 22 nM | bound to mouse brain homogenates [2]: 99.5% | Stability in liver microsomes [3]: Enhanced stability relative to 13 | Inhibition of radioligand binding in 68-target panel [4]: inhibition of more than 50% of radioligand binding was observed only in the adenosine A3 receptor assay | Effect on ERK1/2 phosphorylation response to glutamate (rat mGlu5): blocked the effect of glutamate in a concentration dependent manner | Brain AUC [5]: 1006 ng·h/g | Plasma AUC [5]: 224 ng·h/mL | Brain [ ] ([5]; 0.5 h): 136 ng/mL | Brain:Plasma ratio ([5]; 0.5 h): 4.3 | Plasma [ ] ([5]; 0.5 h): 31.8 ng/mL | average brain concentration ([5]; 30 minutes): 0.41 µM | Brain [ ] ([5]; 1 h): 283 ng/mL | Brain:Plasma ratio ([5]; 1 h): 4.4 | Plasma [ ] ([5]; 1 h): 64.7 ng/mL | brain concentration ([5]; 1 hour post dose): 850 nM | Brain [ ] ([5]; 3 h): 193 ng/mL | Brain:Plasma ratio ([5]; 3 h): 4.3 | Plasma [ ] ([5]; 3 h): 45.4 ng/mL | Brain [ ] ([5]; 6 h): 68 ng/mL | Brain:Plasma ratio ([5]; 6 h): 7.4 | Plasma [ ] ([5]; 6 h): 9.2 ng/mL | brain to plasma ratio ([5]; exposure ratio, to 1): more than 4 | Stability in liver microsomes [6]: Enhanced stability relative to 13 | Exposure in plasma and brain [7]: no exposure above detectable limits in either plasma or brain | Efficacy in OSS (C57Bl/6J mice [8]; both 30 and 56.6 mg/kg doses i.p., P < 0.05 vs. vehicle): significant efficacy | Progressive ratio responding for OSS stimuli (C57Bl/6J mice [8]; i.p., dose response): dose dependently reduced progressive ratio responding for OSS stimuli | Effect on responding for a food reinforcer (C57Bl/6J mice [8]; i.p., food control): no significant effects | Activity against other mGlu receptors (mGlu1–4 and mGlu6–8): no observable activity | inhibition of binding (adenosine A3 receptor): 73% | Effect on glutamate concentration response curve (mGlu5 [9]): induced a rightward shift in the glutamate concentration response curve (CRC) and reduced the maximal effect of glutamate | bound to mouse plasma [10]: 99.4% | Inhibition of marble burying (mice [11]; 56.6 mg/kg i.p. (highest dose), P < 0.05 vs. vehicle): Significant inhibition of marble burying | Sedation (mice [11]): No sedation was observed

SMILES: N#Cc1cnc(Nc2nc3ccccc3o2)nc1-c1ccc(C(F)(F)F)cc1 [18m]
IC50 (mGlu5 [1]; [14]): > 30000 nM

SMILES: CCOc1ccccc1-c1nc(Nc2nc3ccccc3o2)ncc1C#N [18r]
IC50 (mGlu5 [1]; [14]): 6580 ± 1670 nM

SMILES: Cc1cccc(C#Cc2ccccc2)n1 [MPEP]
Efficacy in marble burying model (mice [12]): effective

SMILES: Cc1nc(C#Cc2cccnc2)cs1 [MTEP, reference compound]
Inhibition of marble burying (mice [11]; 15 mg/kg i.p., positive control): Robust inhibition of marble burying | Sedation (mice [11]): No sedation was observed

SMILES: OCCN1CCN(CC/C=C2/c3ccccc3Sc3ccc(C(F)(F)F)cc32)CC1 [cis-flupenthixol]
Responding for OSS stimuli (C57Bl/6J mice [13]): increased responding for OSS stimuli

SMILES: CN1CC(=O)NC1=NC(=O)Nc1cccc(Cl)c1 [fenobam]
Efficacy in marble burying model (mice [12]): effective

Continued, values first:

IC50 (mGlu5 [1]; [14]): 2580 ± 1170 nM
SMILES: N#Cc1cnc(Nc2nc3ccccc3o2)nc1-c1ccc(F)c(F)c1 [18t]

IC50 (mGlu5 [1]; [14]): 375 ± 90 nM
SMILES: N#Cc1cnc(Nc2nc3ccccc3o2)nc1-c1ccc(Cl)cc1F [18y]

IC50 (mGlu5 [1]; [14]): 217 ± 10 nM
SMILES: COc1cc(F)ccc1-c1nc(Nc2nc3ccccc3o2)ncc1C#N [18z]

IC50 (mGlu5 [1]; [14]): 89 ± 32 nM | IC50 (mGlu5 [1]; original batch of virtual screen hit (ChemDiv), 10-point CRC): 75 nM
SMILES: N#Cc1cnc(Nc2nc3ccccc3o2)nc1-c1ccccc1 [compound 13]
